Test results reported in ChEMBL document CHEMBL3272018, “Synthesis of aziridinylallylaminophosphine oxides and sulfides as potential adjuvant cancer chemotherapeutic agents” (J Med Chem, 1976).
Activity calls are given as the source filed them. No cut-off for these calls is given here.

What was measured:
W256 [1] = experiment: Antitumor activity against rat Walker 256 cells intramuscularly allografted in rat assessed as survival rate at 0.23 mg/kg, qd administered for 5 days; format: functional, organism-based; parameters: dose 0.23 mg/kg
Procedure, shortened: (§1)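 Rats bearing Walker 256 carcinoma as a solid tumor; lines 1-8 use a cytoxan-resistant Walker 256 subline. Dosed once daily for 5 days. Treated (T) and untreated control (C) groups are compared, and the response is given as T/C percentage, reflecting increase in survival time. Host weight change is the average weight change of the test group minus that of the controls, in grams.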

W256 [2] = experiment: Antitumor activity against rat Walker 256 cells intramuscularly allografted in rat assessed as survival rate at 0.95 mg/kg, qd administered for 5 days; format: functional, organism-based; parameters: dose 0.95 mg/kg; procedure, shortened: as §1
Rattus norvegicus [3] = experiment: Toxicity in rat allografted with rat Walker 256 cells intramuscularly assessed as change in body weight at 0.23 mg/kg, qd administered for 5 days; format: organism-based; parameters: dose 0.23 mg/kg, route intramuscular; conditions: in vivo, im, 120 h
Procedure, shortened: (§2)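 Walker 256 carcinoma solid-tumour system in rats (parent line, or the line resistant to cytoxan). Dosing was one injection per day for 5 days. Toxicity was taken as the average net body-weight change of the treated group minus the average net weight change of the untreated tumour-bearing controls, in grams.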

L1210 [4] = experiment: In vivo antitumor activity against mouse L1210 cells in prognostic scoring system assessed as tumor growth inhibition at 1.65 mg/kg administered 3 doses relative to control; format: functional
Musca domestica [5] = experiment: Toxicity in male house fly assessed as lowest dose required to cause complete sterility administered in sugar; format: organism-based; conditions: in vivo, po
W256 [6] = experiment: Antitumor activity against rat Walker 256 cells intramuscularly allografted in rat assessed as survival rate at 1.9 mg/kg, qd administered for 5 days; format: functional, organism-based; parameters: dose 1.9 mg/kg; procedure, shortened: as §1
W256 [7] = experiment: Antitumor activity against rat Walker 256 cells intramuscularly allografted in rat assessed as tumor growth inhibition; format: functional; conditions: W256, im
Procedure, shortened: (§3)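 Dosed once daily for 5 days. Response is tumor progression in treated (T) versus untreated control (C) animals, expressed as T/C percentage. Host weight change is reported as the average net weight change of the test group minus that of the controls, in grams.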

Rattus norvegicus [8] = experiment: Toxicity in rat allografted with rat Walker 256 cells intramuscularly assessed as change in body weight at 0.95 mg/kg, qd administered for 5 days; format: organism-based; parameters: dose 0.95 mg/kg, route intramuscular; conditions: in vivo, im, 120 h; procedure, shortened: as §2
Rattus norvegicus [9] = experiment: Toxicity in rat allografted with rat Walker 256 cells intramuscularly assessed as change in body weight at 0.47 mg/kg, qd administered for 5 days; format: organism-based; parameters: dose 0.47 mg/kg, route intramuscular; conditions: in vivo, im, 120 h; procedure, shortened: as §2
L1210 [10] = experiment: In vivo antitumor activity against mouse L1210 cells in prognostic scoring system assessed as survival rate at 0.75 mg/kg, qd administered for 15 days; format: functional, organism-based; parameters: dose 0.75 mg/kg
Procedure, shortened: (§4)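 L1210 leukaemia in mice, run as an ascites tumour system. Injections were once daily for 9 or 15 days, or as a single dose. Response is the increase in survival time, given as T/C %, treated over untreated controls; a larger value means more activity. Weight change is the treated-group mean minus the control-group mean, in grams.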

Rattus norvegicus [11] = experiment: Toxicity in rat allografted with rat Walker 256 cells intramuscularly assessed as change in body weight at 1.9 mg/kg, qd administered for 5 days; format: organism-based; parameters: dose 1.9 mg/kg, route intramuscular; conditions: in vivo, im, 120 h; procedure, shortened: as §2
L1210 [12] = experiment: In vivo antitumor activity against mouse L1210 cells in prognostic scoring system assessed as tumor growth inhibition at 0.6 mg/kg administered 9 doses relative to control; format: functional
Rattus norvegicus [13] = experiment: Toxicity in rat allografted with rat Walker 256 cells intramuscularly assessed as change in body weight at 1 mg/kg, qd administered for 5 days; format: organism-based; parameters: dose 1 mg/kg, route intramuscular; conditions: in vivo, im, 120 h; procedure, shortened: as §2
W256 [14] = experiment: Antitumor activity against rat Walker 256 cells intramuscularly allografted in rat assessed as tumor growth inhibition at 1 mg/kg, qd administered for 5 days relative to control; format: functional; conditions: W256, im, 120 h, route intramuscular, read-out: TGI; procedure, shortened: as §3
W256 [15] = experiment: Antitumor activity against rat Walker 256 cells intramuscularly allografted in rat assessed as survival rate at 1 mg/kg, qd administered for 5 days; format: functional, organism-based; parameters: dose 1 mg/kg; procedure, shortened: as §1
[16] = Toxicity in rat allografted with rat Walker 256 cells intramuscularly; format: organism-based
L1210 [17] = experiment: In vivo antitumor activity against mouse L1210 cells in prognostic scoring system assessed as survival rate at 0.37 mg/kg, qd administered for 15 days; format: functional, organism-based; parameters: dose 0.37 mg/kg; procedure, shortened: as §4
W256 [18] = experiment: Antitumor activity against rat Walker 256 cells intramuscularly allografted in rat assessed as tumor growth inhibition at 1.9 mg/kg, qd administered for 5 days relative to control; format: functional; conditions: W256, im, 120 h, route intramuscular, read-out: TGI
Procedure, shortened: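 Walker 256 carcinoma grown as a solid tumour in rats, with one injection daily for 5 days. Response is given as T/C %, the treated-group measure over the untreated-control tumour measure; a smaller value means more activity. Host toxicity is the mean net weight change of treated minus control animals, in grams.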

L1210 [19] = experiment: In vivo antitumor activity against mouse L1210 cells in prognostic scoring system assessed as survival rate at 3 mg/kg, qd administered for 15 days; format: functional, organism-based; parameters: dose 3 mg/kg; procedure, shortened: as §4
W256 [20] = experiment: Antitumor activity against rat Walker 256 cells intramuscularly allografted in rat assessed as tumor growth inhibition at 0.23 mg/kg, qd administered for 5 days relative to control; format: functional; conditions: W256, im, 120 h, route intramuscular, read-out: TGI; procedure, shortened: as §3
L1210 [21] = experiment: In vivo antitumor activity against mouse L1210 cells in prognostic scoring system assessed as […] at 0.37 mg/kg, qd administered for 15 days relative to control; format: functional; conditions: L1210, 360 h, read-out: TGI
[22] = Therapeutic index, ratio of LD50 for rat allografted with rat Walker 256 cells to ED10 for antitumor activity against rat Walker 256 cells intramuscularly allografted in rat; format: cell-based; conditions: read-out: TI
Procedure, shortened: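 Therapeutic index is LD50/ED10 in the Walker 256 solid tumour system. ED10 is the dose giving a 10% tumour weight reduction, with values extrapolated from dose-response data.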

W256 [23] = experiment: Antitumor activity against rat Walker 256 cells intramuscularly allografted in rat assessed as survival rate at 0.47 mg/kg, qd administered for 5 days; format: functional, organism-based; parameters: dose 0.47 mg/kg; procedure, shortened: as §1
W256 [24] = experiment: Antitumor activity against rat Walker 256 cells intramuscularly allografted in rat assessed as tumor growth inhibition at 0.95 mg/kg, qd administered for 5 days relative to control; format: functional; conditions: W256, im, 120 h, route intramuscular, read-out: TGI; procedure, shortened: as §3
W256 [25] = experiment: Antitumor activity against rat Walker 256 cells intramuscularly allografted in rat assessed as tumor growth inhibition at 0.47 mg/kg, qd administered for 5 days relative to control; format: functional; conditions: W256, im, 120 h, route intramuscular, read-out: TGI; procedure, shortened: as §3
L1210 [26] = experiment: In vivo antitumor activity against mouse L1210 cells in prognostic scoring system assessed as survival rate at 1.5 mg/kg, qd administered for 15 days; format: functional, organism-based; parameters: dose 1.5 mg/kg; procedure, shortened: as §4
Musca domestica [27] = experiment: Toxicity in male house fly assessed as lowest dose required to cause complete sterility administered in food; format: organism-based; conditions: in vivo, po
L1210 [28] = experiment: In vivo antitumor activity against mouse L1210 cells in prognostic scoring system assessed as tumor growth inhibition at 100 mg/kg administered as single dose (reference value: 10.9 g); format: functional; procedure, shortened: as §4
L1210 [29] = experiment: In vivo antitumor activity against mouse L1210 cells in prognostic scoring system assessed as survival rate at 400 mg/kg administered as single dose; format: functional, organism-based; parameters: dose 400 mg/kg; procedure, shortened: as §4
Musca domestica [30] = experiment: Toxicity in male house fly at 1% administered in sugar; format: organism-based; conditions: in vivo, po
L1210 [31] = experiment: In vivo antitumor activity against mouse L1210 cells in prognostic scoring system assessed as survival rate at 100 mg/kg administered as single dose; format: functional, organism-based; parameters: dose 100 mg/kg; procedure, shortened: as §4
L1210 [32] = experiment: In vivo antitumor activity against mouse L1210 cells in prognostic scoring system assessed as tumor growth inhibition at 200 mg/kg administered as single dose (reference value: 10.9 g); format: functional; procedure, shortened: as §4
L1210 [33] = experiment: In vivo antitumor activity against mouse L1210 cells in prognostic scoring system assessed as survival rate at 200 mg/kg administered as single dose; format: functional, organism-based; parameters: dose 200 mg/kg; procedure, shortened: as §4
L1210 [34] = experiment: In vivo antitumor activity against mouse L1210 cells in prognostic scoring system assessed as tumor growth inhibition at 400 mg/kg administered as single dose (reference value: 10.9 g); format: functional; procedure, shortened: as §4

C=CCN(CC=C)P(=O)(N1CC1)N1CC1C (stereo not given)
Activity (W256 [1]): Active | Activity (W256 [2]): Active | Activity (Rattus norvegicus [3]): -7 g | T/C (L1210 [4]): 159% | Activity (Musca domestica [5]): 0.25% | Activity (W256 [6]): Active | ED10 (W256 [7]): 0.52 mg/kg | Activity (Rattus norvegicus [8]): -8 g | Activity (Rattus norvegicus [9]): 0 g | Activity (L1210 [10]): Active | Activity (Rattus norvegicus [11]): -13 g | T/C (L1210 [12]): 189% | Activity (Rattus norvegicus [13]): -9 g | inhibition in vivo at 1 mg/kg (W256 [14]): 2% | Activity (W256 [15]): Active | LD50 [16]: 7 mg/kg | Activity (L1210 [17]): Active | inhibition in vivo at 1.9 mg/kg (W256 [18]): 0% | Activity (L1210 [19]): Active | inhibition in vivo at 0.23 mg/kg (W256 [20]): 30% | inhibition in vivo at 0.37 mg/kg (L1210 [21]): 117% | selectivity ratio [22]: 13 | Activity (W256 [23]): Active | inhibition in vivo at 0.95 mg/kg (W256 [24]): 0% | inhibition in vivo at 0.47 mg/kg (W256 [25]): 5% | Activity (L1210 [26]): Active | Activity (Musca domestica [27]): 0.1%

C=CCN(c1ccccc1)P(=O)(N1CC1)N1CC1
Activity (L1210 [28]): 10.5 g | Activity (L1210 [29]): Active | Activity (Musca domestica [30]): Non-toxic | Activity (L1210 [31]): Active | Activity (L1210 [32]): 10.5 g | LD50 [16]: > 300 mg/kg | Activity (L1210 [33]): Active | Activity (L1210 [34]): 10.5 g
